What was measured:
[1] = system: naive CD8+ T cells derived from HD-PBMCs; format: cell-based, human; details: for CD8+ T-cell induction by AKF9 variants, in words: seven HD-PBMCs, cocktail of AKF9 variants along with the WT, tetramer staining; for immunogenicity (CD8+ T-cell induction), in words: six HD-PBMCs, cocktail of four natural HLA-A24 neoantigens
[2] = system: HLA-A24 on T2-A24 cells; test: Peptide-HLA class I stability assay; format: binding, human; details: peptide 0.3 to 3 µM
How it was run: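 TAP-deficient T2-A24 cells were pre-cultured overnight at 25°C. Cells were pulsed with mutant or WT peptide (0.3–3 µM) for 1 h at 25°C, then 3 h at 37°C. Surface HLA-A24 was stained with anti-HLA-A24 (C7709A2) and goat anti-mouse IgG-FITC, then read by flow cytometry. ΔMFI = MFI with peptide minus MFI without. Known HLA-A24 binder and non-binder peptides were controls. Comparison at 1 µM, SEM (n = 3), two-tailed t-test.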

[3] = system: neoantigen-reactive CD8+ T-cell clones; test: IFNγ ELISpot assay of neoantigen-reactive CD8+ T-cell clones; format: cell-based, human; details: T2-A24 pulsed with 20 µM peptide, 24 h 37°C
How it was run: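 Clones came from single tetramer-positive CD8+ cells sorted and expanded with irradiated allogeneic feeders, 5 μg/mL PHA and 100 IU/mL IL-2. T2-A24 cells were pre-incubated with 20 µM mutant or WT peptide for 2 h at 25°C. Spots were detected with 2 µg/mL biotinylated anti-IFNγ, streptavidin-HRP and AEC substrate.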

Sequence: AYLEAIHDF [ADF9]
- CD8+ T-cell induction by AKF9 variants, in words [1]: increased the frequency

Sequence: AYLEAIHHF [AHF9]
- CD8+ T-cell induction by AKF9 variants, in words [1]: increased the frequency

Sequence: AYLEAIHKF [AKF9]
- number of HDs with CD8+ T-cell response ([1]; of six HD-PBMCs, response = ≥ 4-fold increase with ≥ 0.1% tetramer+ CD8+ cells): three
- CD8+ T-cell induction by AKF9 variants, in words [1]: increased the frequency
- immunogenicity (CD8+ T-cell induction), in words [1]: immunogenic
- effect of the mutation on pHLA I stability versus wild-type peptide [2]: unaltered

Sequence: AYLEAIHNF [ANF9]
- recognition by ADF9-reactive CD8+ T-cell clones (D1-D5), IFNγ ELISpot [3]: three of the five clones

Sequence: AYLEAIHYF [AYF9]
- CD8+ T-cell induction by AKF9 variants, in words [1]: increased the frequency

Sequence: HYAALRELI [HI9]
- immunogenicity (CD8+ T-cell induction), in words [1]: failed to induce T-cell responses

Sequence: TLPEEFHEF [TEF9]
- immunogenicity (CD8+ T-cell induction), in words [1]: immunogenic
- effect of the mutation on pHLA I stability versus wild-type peptide [2]: increased

Sequence: VYVAKLHDI [VYI9]
- immunogenicity (CD8+ T-cell induction), in words [1]: failed to induce T-cell responses
